Test results from ChEMBL document CHEMBL1131482 (J Med Chem, 1998).
The source made the active and inactive calls.

Legend:
Mus musculus [1] = species on record: Mus musculus; experiment: Analgesic efficacy is expressed as percentage of that epibatidine, done on mouse.; assay type: functional
Mus musculus [2] = experiment: MNTD:Maximal nontoxic dose of the compound, done on mouse; sc; assay type: functional
Outline: (§1)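 Male Swiss-Webster mice dosed sc. The value is the highest dose causing no visible behavioural change (tremors, convulsions, hypomotility etc.), so that treated mice could not be told apart from untreated ones. Behaviour was scored by the Irwin method in groups of at least 10 animals.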

Mus musculus [3] = experiment: Licking latency was measured after 15 min treatment (at dose=10 mg/kg) by using mouse hot plate test; assay type: functional
Outline: (§2)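 Male Swiss-Webster mice (22-28 g), 23 ± 1 °C, 12-h light/dark cycle, food and water ad libitum. Hot plate at 52.5 ± 0.1 °C with licking latency as read-out and 45 s cutoff. Mice with pre-drug latency below 12 or over 18 s were rejected. Compounds given sc, 5-12 mice per test. Significance was assessed by Dunnett's two-tailed test, P < 0.05.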

Mus musculus [4] = experiment: Licking latency was measured after 15 min treatment (at dose=5 mg/kg) by using mouse hot plate test; assay type: functional; outline: as §2
Mus musculus [5] = experiment: Licking latency was measured after 45 min treatment (at dose=5 mg/kg) by using mouse hot plate test; assay type: functional; outline: as §2
Mus musculus [6] = experiment: Licking latency was measured before treatment (at dose=5 mg/kg) by using mouse hot plate test; assay type: functional
Outline: (§3)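 Male Swiss-Webster mice (22-28 g), 23 ± 1 °C, 12-h light/dark cycle. Hot plate at 52.5 ± 0.1 °C. Mice with pre-drug licking latency below 12 s or over 18 s were rejected. Cutoff 45 s. Compound given sc; latency read before dosing and at 15, 30 and 45 min. 5-12 mice per test.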

Mus musculus [7] = experiment: Licking latency was measured after 30 min treatment (at dose=10 mg/kg) by using mouse hot plate test; assay type: functional; outline: as §2
Mus musculus [8] = species on record: Mus musculus; experiment: Analgesic efficacy is expressed as percentage of that morphine, done on mouse.; assay type: functional
Mus musculus [9] = experiment: Licking latency was measured before treatment (at dose=10 mg/kg) by using mouse hot plate test; assay type: functional; outline: as §2
Mus musculus [10] = experiment: Licking latency was measured after 45 min treatment (at dose=10 mg/kg) by using mouse hot plate test; assay type: functional; outline: as §2
Mus musculus [11] = experiment: MAD: minimal dose able to induce a statistically significant increase of the pain threshold, done on mouse; sc; assay type: functional
Outline: (§4)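 Mouse hot plate test (52.5 ± 0.1 °C, 45 s cutoff) after sc dosing, in male Swiss-Webster mice. The value is the lowest dose giving a statistically significant rise in pain threshold. Dunnett's two-tailed test compared treated mice at maximum reaction time with pretest time, P < 0.05.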

Mus musculus [12] = experiment: Licking latency was measured after 30 min treatment (at dose=5 mg/kg) by using mouse hot plate test; assay type: functional; outline: as §2
Mus musculus [13] = experiment: Licking latency was measured before treatment (at dose=3 mg/kg) by using mouse hot plate test; assay type: functional; outline: as §3
Mus musculus [14] = experiment: Licking latency was measured after 45 min treatment (at dose=3 mg/kg) by using mouse hot plate test; assay type: functional; outline: as §2
Mus musculus [15] = experiment: Licking latency was measured after 30 min treatment (at dose=3 mg/kg) by using mouse hot plate test; assay type: functional; outline: as §2
Mus musculus [16] = experiment: Licking latency was measured after 15 min treatment (at dose=3 mg/kg) by using mouse hot plate test; assay type: functional; outline: as §2
Mus musculus [17] = experiment: Licking latency was measured after 30 min treatment (at dose=50 mg/kg) by using mouse hot plate test; assay type: functional; outline: as §2
Mus musculus [18] = experiment: MAD: minimal dose able to induce a statistically significant increase of the pain threshold, done on mouse; sc; IA = inactive; assay type: functional, organism-based; outline: as §4
Mus musculus [19] = experiment: Licking latency was measured before treatment (at dose=50 mg/kg) by using mouse hot plate test; assay type: functional; outline: as §3
Mus musculus [20] = experiment: Licking latency was measured after 15 min treatment (at dose=50 mg/kg) by using mouse hot plate test; assay type: functional; outline: as §2
Mus musculus [21] = experiment: Licking latency was measured after 45 min treatment (at dose=50 mg/kg) by using mouse hot plate test; assay type: functional; outline: as §2
Mus musculus [22] = experiment: Licking latency was measured after 30 min treatment (at dose=25 mg/kg) by using mouse hot plate test (*P<0.01); assay type: functional; outline: as §2
Mus musculus [23] = experiment: Licking latency was measured after 45 min treatment (at dose=25 mg/kg) by using mouse hot plate test; assay type: functional; outline: as §2
Mus musculus [24] = experiment: Licking latency was measured after 15 min treatment (at dose=25 mg/kg) by using mouse hot plate test; assay type: functional; outline: as §2
Mus musculus [25] = experiment: Licking latency was measured before treatment (at dose=25 mg/kg) by using mouse hot plate test; assay type: functional; outline: as §2
TE-671 [26] = experiment: Cholinergic interactions was measured with FLIPR device on TE671 cells and given as Effective dose; assay type: functional, cell-based; conditions: Homo sapiens
Outline: (§5)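 Cells were plated on poly(ethylenimine)-coated plates and used about 72 h later. Loading was Fluo-3 AM for 1 h at 37 °C, followed by washes in Hepes-salts buffer, pH 7.4. FLIPR recorded Ca2+ fluorescence over 5 min after agonist addition. Responses were normalized to 100 µM nicotine (100%) and unloaded cells (0%), and EC50 and intrinsic activity were derived from concentration-response curves.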

TE-671 [27] = experiment: Cholinergic interactions was measured with FLIPR device on TE671 cells and given as Intrinsic activity; assay type: functional, Homo sapiens; outline: as §5
Mus musculus [28] = experiment: Minimal dose able to induce a statistically significant increase of the pain threshold, done on mouse; sc; assay type: functional; outline: as §4
K177 cell line [29] = experiment: Cholinergic interactions was measured with FLIPR device on […] cells and given as Intrinsic activity; assay type: functional, Homo sapiens; outline: as §5
IMR-32 [30] = experiment: Cholinergic interactions was measured with FLIPR device on cells of IMR-32 human neuroblastoma clonal line and given as Intrinsic activity; assay type: functional; outline: as §5
IMR-32 [31] = experiment: Cholinergic interactions was measured with FLIPR device on IMR-32 cells of human neuroblastoma clonal line, given as effective dose; assay type: functional, cell-based; outline: as §5
K177 cell line [32] = experiment: Cholinergic interactions was measured with FLIPR device on […] cells and given as EC50.; assay type: functional, cell-based; conditions: Homo sapiens; outline: as §5
Mus musculus [33] = experiment: Maximal nontoxic dose of the compound, done on mouse; sc; assay type: functional; outline: as §1
Mus musculus [34] = experiment: Licking latency was measured after 30 min treatment (at dose=25 mg/kg) by using mouse hot plate test(*P<0.05); assay type: functional; outline: as §2
Mus musculus [35] = experiment: Licking latency was measured after 15 min treatment (at dose=25 mg/kg) by using mouse hot plate test (*P<0.01); assay type: functional; outline: as §2
Mus musculus [36] = experiment: Licking latency was measured after 45 min treatment (at dose=25 mg/kg) by using mouse hot plate test (*P<0.05); assay type: functional; outline: as §2
Mus musculus [37] = experiment: 15.5 Licking latency was measured after 15 min treatment (at dose=5 mg/kg) by using mouse hot plate test; assay type: functional; outline: as §2

Structure (SMILES) | Analgesic efficacy compared to epibatidine (Mus musculus [1]) [%] | MNTD (Mus musculus [2]) [mg/kg] | Licking latency (Mus musculus [3]) [s] | Licking latency (Mus musculus [7]) [s] | Analgesic efficacy compared to morphine (Mus musculus [8]) [%] | Licking latency (Mus musculus [9]) [s] | Licking latency (Mus musculus [10]) [s] | MAD (Mus musculus [11]) [mg/kg] | also measured
Clc1ccnc(N2CC3CCC(C2)N3)n1 | 75 | 15 | 26.3 | 21.2 | 60 | 14.6 | 22.1 | 5 | Licking latency (Mus musculus [4]): 20.5 s; Licking latency (Mus musculus [5]): 15.6 s; Licking latency (Mus musculus [6]): 15 s; Licking latency (Mus musculus [12]): 17.8 s
Clc1nccc(N2CC3CCC(C2)N3)n1 | 99 | 15 | 31.1 | 26 | 82 | 15.3 | 24.3 | 3 | Licking latency (Mus musculus [13]): 14.5 s; Licking latency (Mus musculus [14]): 16.2 s; Licking latency (Mus musculus [15]): 17.4 s; Licking latency (Mus musculus [16]): 21.3 s
CCC(=O)N1CC2CCC(C1)N2c1ccc(Cl)nn1 |  | >50 | 16 | 16.7 |  | 15.8 | 16.1 |  | Licking latency (Mus musculus [17]): 13 s; MAD (Mus musculus [18]): inactive; Licking latency (Mus musculus [19]): 14.6 s; Licking latency (Mus musculus [20]): 17 s; Licking latency (Mus musculus [21]): 14 s
Clc1cc(N2CC3CCC(C2)N3)ncn1 | 156 | 30 | 22.2 | 19.7 | 127 | 13.6 | 19.6 | 10 | Licking latency (Mus musculus [22]): 38.5 s; Licking latency (Mus musculus [23]): 39.1 s; Licking latency (Mus musculus [24]): 39.5 s; Licking latency (Mus musculus [25]): 14.9 s
Clc1ccc(C2CC3CC[C@H]2N3)cn1 (stereo not given in full) [EPIBATIDINE] |  |  |  |  |  |  |  |  | Efficacy (Mus musculus [1]): 100%; EC50 (TE-671 [26]): 1260 nM; Intrinsic activity (TE-671 [27]): 79.5%; MAD (Mus musculus [28]): 0.001 mg/kg; Intrinsic activity (K177 cell line [29]): 148.1%; Intrinsic activity (IMR-32 [30]): 145.6%; Efficacy (Mus musculus [8]): 82%; EC50 (IMR-32 [31]): 34 nM; EC50 (K177 cell line [32]): 350 nM; MNTD (Mus musculus [33]): 0.007 mg/kg
CCN1C2CCC1CN(c1ccc(Cl)nn1)C2 | 74 | 20 | 19.3 | 18.4 | 61 | 13.2 | 16.4 | 10 | Licking latency (Mus musculus [34]): 20.5 s; Licking latency (Mus musculus [35]): 26 s; Licking latency (Mus musculus [25]): 14.3 s; Licking latency (Mus musculus [36]): 20.8 s
Clc1cncc(N2CC3CCC(C2)N3)n1 | 70 | 15 | 24.6 | 22.5 | 57 | 13.6 | 22.3 | 5 | Licking latency (Mus musculus [37]): 19.7 s; Licking latency (Mus musculus [5]): 15.7 s; Licking latency (Mus musculus [6]): 15.1 s; Licking latency (Mus musculus [12]): 15.5 s
